Screening results: PubChem BioAssay, Sanford-Burnham Center for Chemical Genomics
tim23-1 inh: growth inhibitors of tim23-1 mutant yeast. S. cerevisiae tim23-1 growth, BacTiter-Glo luminescence, 24 h. inhibition, % at 20 µM. 330,000 compounds, 1.3% hits. AID 463212;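 active = growth inhibition of the mutant yeast at or above 50%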;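 also: temperature-sensitive mutant grown at 25 °C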
CHOP UPR activ: activators of apoptotic arm of unfolded protein response (CHOP); CHO-CHOP luciferase reporter, UPR activation, luminescence; percent of tunicamycin response over DMSO baseline; activation, % at 10 µM; 330,000 compounds, 0.34% hits; AID 449763;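 active = at 10 µM dose, activation of 40% or more, normalized to positive control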
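Assay system: CHO cells with stable CHOP pathway luciferase reporter; Buffer or medium: F12 plus 10% serum; Times: 16-18 h cell attachment, then 6 h compound exposure, 37 °C; Signal: luciferase luminescence; Read-out basis: percent activation relative to tunicamycin control; Control set: tunicamycin high control, DMSO low control.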
tim10-1 inh: growth inhibitors of tim10-1 mutant yeast | S. cerevisiae tim10-1 ts strain growth, BacTiter-Glo, 24 h | inhibition, % at 20 µM | 330,000 compounds, 2.2% hits;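 active = inhibition of at least 40%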;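 also: mutant grown at 25 °C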
UPR XBP1 act: activators of adaptive arm of unfolded protein response (XBP1); CHO-XBP1 luciferase reporter, IRE1-XBP1 UPR activation, luminescence; percent of tunicamycin response, DMSO as zero; activation, % at 20 µM; AID 463104; 330,000 compounds, 0.33% hits;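 active = versus positive control, 20 µM dose yields 30% or more activation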
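Material: IRE1-XBP1 luciferase reporter CHO line / Quantity: one thousand reporter cells per well / Buffer or medium: F12 with 10% serum / Compound: 20 µM single concentration, DMSO 1% / Times: 6 h treatment, 37 °C / Detection: Steady-Glo luciferase glow luminescence, 10 min after reagent addition / Benchmarks: tunicamycin high, DMSO low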
TIM10 inh: growth inhibitors of TIM10 yeast strain. S. cerevisiae TIM10 strain growth, BacTiter-Glo luminescence, 24 h. inhibition, % at 10 µM. 330,000 compounds, 1.4% hits;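 active = inhibition of 40% or more at the single tested concentration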;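 also: wild-type TIM10 isogenic control strain grown at permissive 25 °C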
tim10-1 conf: tim10-1 yeast growth inhibition, confirmed; shares compounds with tim10-1 inh; S. cerevisiae tim10-1 ts strain growth, BacTiter-Glo, 24 h; inhibition, % at 20 µM; 7,400 compounds, 56% hits; AID 463213;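 active = inhibition of yeast growth at or above a set limit in either of two repeat tests at 20 µM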;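 also: tim10-1 mutant grown at permissive 25 °C to find synthetic lethal compounds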
Large screens that a line does not name were inactive (follow-up assays come after a bar, where shown). Compounds with a hit are over-represented: about 3.9% of the library has one in this group of screens.

CCCCn1c(N)c(N(CC(C)C)C(=O)c2ccc(Cl)c(S(=O)(=O)N3CCCC3)c2)c(=O)[nH]c1=O	none
Cc1cccc2nc(COc3ccc(Cl)c4cccnc34)cn12	tim10-1 inh 40 | tim10-1 conf 36
CCOC(=O)C1CCCN(C(=O)c2ccc3oc(CCc4ccccc4)nc3c2)C1 (configuration not stated)	tim10-1 inh 42 | tim10-1 conf inactive
COC(=O)c1ccc(NC(=O)CCN2C(=O)NC(C)(C)C2=O)cc1	none
COc1ccc(OCC(=O)Nc2ccc(S(=O)(=O)N3CCCCCC3)cc2)cc1	none
CC(=O)Oc1ccc(/C=N/NS(=O)(=O)c2ccccc2)cc1	tim10-1 inh 44.2 | tim10-1 conf 43.9
O=C(COc1cc(Cl)ccc1Cl)Nc1nnc(C2CC2)s1	none
O=C(OCCOc1cccc(Cl)c1)C1CCN(S(=O)(=O)c2ccccc2)CC1	tim10-1 inh 44.3 | tim10-1 conf inactive
COC(=O)[C@]1(C)N[C@H](CN(C)C(=O)Nc2ccccc2)[C@@H]2C(=O)N(C)C(=O)[C@@H]21	none
Cc1ccc(C(=O)Nc2ccc(S(=O)(=O)N3CCOCC3)cc2)cc1C	tim10-1 inh 41 | tim10-1 conf inactive
CCCSc1ccc2nc(-c3ccccc3)cn2c1	tim10-1 inh 44.9 | tim10-1 conf inactive
Cc1ccc2c(C)nc(N/C(N)=N/S(=O)(=O)c3ccc([N+](=O)[O-])cc3)nc2c1	tim10-1 inh 41.5 | tim10-1 conf inactive
COc1ccc(C(=O)Nc2ccc(S(=O)(=O)N3CCN(C)CC3)cc2)cc1	none
NS(=O)(=O)c1ccc(NC(=O)NC2CC(=O)N(c3ccc4c(c3)OCCO4)C2)cc1 (configuration not stated)	none
CSCCC(NC(=O)c1ccc([N+](=O)[O-])cc1Cl)C(=O)OC1CCCCC1=O (configuration not stated)	none
CCOC(=O)c1ccc(-c2c(-c3ccccc3OC)oc3ccccc23)cc1F	none
Cc1sc(NC(=O)c2ccco2)c(C(c2ccccc2)N2CCC(C)CC2)c1C (configuration not stated)	none
O=C(c1ccc(CS(=O)Cc2ccc(Cl)cc2)o1)N1CCN(c2cccc(Cl)c2)CC1 (configuration not stated)	tim10-1 inh 40.1 | tim10-1 conf inactive
C/C(=N/NC(=O)c1cc2ccccc2cc1O)C1C(=O)c2ccccc2C1=O	tim10-1 inh 46.8 | tim10-1 conf 32.3
CCOC(=O)N1CCC(n2c(SCC(=O)NCc3ccccc3)nc3ccccc3c2=O)CC1	tim10-1 inh 43 | tim10-1 conf inactive
CCN(CC)S(=O)(=O)c1ccc2oc(C(=O)N3CCc4ccccc4C3)c(C)c2c1	tim10-1 inh 42.9 | tim10-1 conf 30.3
CC(C)(C)c1ccccc1NC(=S)NC1CCCC1	none
COc1ccc(NC(C)(C)c2nnnn2-c2c(C)cccc2C)cc1	tim10-1 inh 40.0 | tim10-1 conf 32.2
CCCOc1ccccc1Cn1c(=O)oc2ccccc21	none
COc1ccccc1NS(=O)(=O)c1cc(NC(=O)COc2ccccc2F)ccc1N1CCOCC1	none
Cc1nn2c(c1-c1ccc(Cl)cc1)N=C(c1ccco1)CC2c1ccccc1 (configuration not stated)	tim10-1 inh 41.9 | tim10-1 conf 33.7
CN1/C(=C\C(=S)NC(=O)c2ccc([N+](=O)[O-])cc2)C(C)(C)c2ccccc21	none
CC1(C)CC(=O)c2c(nn(-c3ccccc3)c2-c2ccncc2)C1	tim10-1 inh 45.6 | tim10-1 conf 35.7
COc1ccc(S(=O)(=O)N2CCCC2)cc1C(=O)O	none
COc1cccc(-c2cc3nc(-c4ccccc4)cc(N4CCC5(CC4)OCCO5)n3n2)c1	none
CCN(CC)S(=O)(=O)c1ccc(C(=O)NC2=C(C(=O)OC)SCC2)cc1	tim10-1 inh 41.8 | tim10-1 conf inactive
O=C(Nc1nc2c(Cl)ccc(Cl)c2s1)C1CC1	none
Cc1ccc(-c2nc(N)c3c(-c4ccc(C)cc4)nn(C(C)(C)C)c3n2)cc1	none
Cc1cc2c(c(C)c1Cl)C(c1ccc3c(c1)OCO3)CC(=O)O2 (configuration not stated)	none
COCCn1c(SCC(=O)Nc2nc(C)c(Cl)cc2Cl)nc2ccccc21	tim10-1 inh 42.3 | tim10-1 conf inactive
O=C(/C=C(/c1ccc(Cl)cc1)n1cncn1)c1ccccc1	tim10-1 inh 43.4 | tim10-1 conf 31.0
CN(C)CCCN(C(=O)c1cc2cc([N+](=O)[O-])ccc2s1)c1nc2cc3c(cc2s1)OCCO3	tim10-1 inh 79.0 | tim10-1 conf 26.9
Cc1c(OCC(=O)NCCCN2CCOCC2)ccc2c3c(c(=O)oc12)CCC3	tim10-1 inh 48.5 | tim10-1 conf inactive
O=S(=O)(c1ccc(NC(=S)N/N=C/c2c3ccccc3cc3ccccc23)cc1)N1CCOCC1	tim10-1 inh 50 | tim10-1 conf 30
Cc1cc(C)nc(N(C#N)Cc2cccc3ccccc23)n1	tim10-1 inh 48.0 | tim10-1 conf 34.6
Cc1cc(C)n2nc(CC#N)c(C#N)c2n1	none
CCc1ccc(C(=O)Cn2ncc(Cl)c(Cl)c2=O)cc1	none
CCOC(=O)C(C)C(C)=O (configuration not stated)	none
Cc1ccc(-c2cc(-c3ccco3)c3c(N)c(C(=O)NN)oc3n2)cc1	none
CC(C(=O)O/N=C(\N)c1cccnc1)c1ccc([N+](=O)[O-])cc1 (configuration not stated)	none
COc1ccc(NC(=S)/N=C(\N)Nc2nc(C)c3ccc(C)cc3n2)cc1	tim10-1 inh 40.2 | tim10-1 conf inactive
Brc1ccc(-c2noc3c2-c2nc(C4CCCCC4)sc2CC3)cc1	none
CCCCCCCCNC(=O)/C(C#N)=C/c1ccc(SC)cc1	tim10-1 inh 50.2 | tim10-1 conf 37.7
O=C(/C=C/c1cccc(Cl)c1)OCc1cn2cc(Cl)ccc2n1	tim10-1 inh 42.6 | tim10-1 conf inactive
CC1CCC2(CC1)NC(=O)N(CC(=O)NCc1ccc(F)cc1)C2=O (configuration not stated)	none
O=C(/C=C/c1ccccc1)CC(O)(c1ccccc1)C(F)(F)F (configuration not stated)	tim10-1 inh 44.9 | tim10-1 conf 39.3
CCn1cc(/C=C(\NC(=O)c2cc(OC)c(OC)c(OC)c2)C(=O)NCCCN2CCOCC2)c2ccccc21	none
COc1cc(C(=O)NNC(=O)c2cc(S(=O)(=O)N(C)C)ccc2N2CCCC2)cc(OC)c1OC	none
CCC1(c2ccc(OC)cc2)NC(=O)N(CC(=O)NC2CCCCC2C)C1=O (configuration not stated)	none
Cc1[nH]n(-c2ccc(Cl)c(Cl)c2)c(=O)c1CCO	tim10-1 inh 43.1 | tim10-1 conf inactive
Cc1cccc2c1N(C)C(=O)C2=O	none
